Results as given in article PMC5116011 (The Journal of antibiotics, 2016).
Converted amounts (≈) assume the structure as drawn. Where two headings read alike, the source gives them in different places.

How the values were obtained:
E. faecalis ATCC33186 = assay: MIC, microbroth dilution in Mueller-Hinton broth; type: cell-based; conditions: Enterococcus faecalis, ATCC33186, read-out: MIC EF
Method in brief: (§1)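 CLSI broth microdilution in cation-adjusted Mueller-Hinton broth. Inocula were grown from MH agar colonies in MH broth, with a final inoculum of 10^5 CFU/ml. Test compound final range was 200–0.2 µg/ml, incubated 37°C for 18–20 h. MIC was the lowest concentration preventing visible growth. Runs were at least duplicate, and the mean MIC was reported.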

E. coli BW25113 = assay: MIC, microbroth dilution in Mueller-Hinton broth; type: cell-based, Escherichia coli; conditions: for MIC EC MH+BP/CCCP / MIC EC / MIC EC +: E. coli BW25113; for MIC EC MH+BP/CCCP: MH broth with 30 µg/ml 2,2′-bipyridyl and 50 µg/ml CCCP; for MIC EC +: with clavulanic acid (6µg/ml); for MIC: Escherichia coli
B. subtilis ATCC23857 = assay: MIC, microbroth dilution in Mueller-Hinton broth; type: cell-based; conditions: Bacillus subtilis, ATCC23857, read-out: MIC BS
Method in brief: as §1

[1] = test system: E. coli BW25113 ΔtolC derivative JW5503-1; assay: MIC, microbroth dilution in Mueller-Hinton broth; type: cell-based, Escherichia coli; conditions: for MIC: Escherichia coli
P. mirabilis ATCC 25933 = assay: MIC, microbroth dilution in Mueller-Hinton broth; type: cell-based; conditions: Proteus mirabilis, ATCC25933, read-out: MIC PM
P. vulgaris ATCC 33420 = assay: MIC, microbroth dilution in Mueller-Hinton broth; type: cell-based; conditions: Proteus vulgaris, ATCC33420, read-out: MIC PV
B. anthracis sterne = assay: microbe, parasite or virus in culture; type: cell-based; conditions: Bacillus anthracis, read-out: MIC BA
S. aureus NRS 70 (MRSA) = assay: MIC, microbroth dilution in Mueller-Hinton broth; type: cell-based; conditions: Staphylococcus aureus, MRSA|NRS70, read-out: MIC MRSA
Method in brief: as §1

S. pyogenes ATCC700294 = assay: MIC, microbroth dilution in Mueller-Hinton broth; type: cell-based; conditions: Streptococcus pyogenes, ATCC700294, read-out: MIC SPy
Method in brief: as §1

[2] = test system: E. coli BW25113 ΔampC derivative JW4111-2; type: cell-based, Escherichia coli; conditions: for MIC: Escherichia coli, BW25113, read-out: MIC ECΔampC −
S. pneumoniae R6 = assay: MIC, microbroth dilution in Mueller-Hinton broth; type: cell-based; conditions: Streptococcus pneumoniae, R6, read-out: MIC SP
Method in brief: as §1

P. aeruginosa PA01 = assay: MIC, microbroth dilution in Mueller-Hinton broth; type: cell-based, Pseudomonas aeruginosa; conditions: for MIC PA MH+BP/CCCP: MH broth with 30 µg/ml 2,2′-bipyridyl and 50 µg/ml CCCP; for MIC PA +: with clavulanic acid (6µg/ml); for MIC: Pseudomonas aeruginosa
[3] = test system: S. aureus -ATCC29213 (MSSA); assay: MIC, microbroth dilution in Mueller-Hinton broth; type: cell-based; conditions: Staphylococcus aureus, read-out: MIC MSSA
Method in brief: as §1

[4] = BW25113, read-out: MIC EC, E. coli BW25113, Mueller-Hinton broth (Table 2)
[5] = BW25113, read-out: MIC ECΔtolC MH
[6] = BW25113, read-out: MIC ECΔtolC MH+BP

Row | SMILES | MIC (E. faecalis ATCC33186) [µg/mL] | MIC EC MH+BP/CCCP (E. coli BW25113) [µg/mL] | MIC EC + (E. coli BW25113) [µg/mL] | MIC (E. coli BW25113; [4]) [µg/mL] | MIC (B. subtilis ATCC23857) [µg/mL] | MIC ECΔtolC MH+BP/CCCP [1] [µg/mL] | MIC ECΔtolC MH+CCCP [1] [µg/mL] | MIC (P. mirabilis ATCC 25933) [µg/mL] | MIC (P. vulgaris ATCC 33420) [µg/mL] | MIC (B. anthracis sterne) [µg/mL] | MIC (S. aureus NRS 70 (MRSA)) [µg/mL] | MIC (S. pyogenes ATCC700294) [µg/mL] | MIC ECΔampC + [2] [µg/mL] | MIC (S. pneumoniae R6) [µg/mL] | MIC PA MH+BP/CCCP (P. aeruginosa PA01; P. aeruginosa PA01) [µg/mL] | MIC PA + (P. aeruginosa PA01; P. aeruginosa PA01) [µg/mL] | MIC (P. aeruginosa PA01; PA01, read-out: MIC PA) [µg/mL] | MIC (P. aeruginosa PA01; PA01, read-out: MIC PA MH) [µg/mL] | MIC (P. aeruginosa PA01; PA01, read-out: MIC PA MH+CCCP) [µg/mL] | MIC [3] [µg/mL] | further results
1 | CC1(C)SC2C(NC(=O)C(NC(=O)C3=C(O)C(Cc4ccc(O)cc4)NC3=O)c3ccccc3)C(=O)N2C1C(=O)O (centres unmarked) [Compound 2918] | 25 (≈ 43.1 µM) | 6.25 (≈ 10.8 µM) | 12.5 | 6.25 to 12.5 (≈ 10.8 to 21.5 µM) | 3.13 (≈ 5.39 µM) | 0.78 (≈ 1.34 µM) | 0.78 (≈ 1.34 µM) | 6.25 (≈ 10.8 µM) | 6.25 (≈ 10.8 µM) | 6.25 (≈ 10.8 µM) | 50 (≈ 86.1 µM) | 1.56 (≈ 2.69 µM) | 6.25 | 0.39 (≈ 0.672 µM) | 6.25 (≈ 10.8 µM) | 6.25 | 50 (≈ 86.1 µM) | 50 (≈ 86.1 µM) | 6.25 (≈ 10.8 µM) | 0.78 (≈ 1.34 µM) | MIC EC (E. coli BW25113; Mueller-Hinton broth (Table 2)): 6.25 µg/mL (≈ 10.8 µM); MIC ([1]; BW25113, read-out: MIC ECΔtolC): 6.25 µg/mL (≈ 10.8 µM); MIC [1, 5]: 1.56 µg/mL (≈ 2.69 µM); MIC [1, 6]: 1.56 µg/mL (≈ 2.69 µM); MIC (P. aeruginosa PA01; PA01, read-out: MIC PA MH+BP): 25 µg/mL (≈ 43.1 µM)
2 | CC1(C)SC2C(NC(=O)C(NC(=O)C3=C(O)CN(c4ccccc4)C3=O)c3ccccc3)C(=O)N2C1C(=O)O (centres unmarked) [Compound 2919] | 25 (≈ 45.4 µM) | 25 (≈ 45.4 µM) | 50 | 6.25 to 12.5 (≈ 11.4 to 22.7 µM) | 1.56 (≈ 2.83 µM) | 1.56 (≈ 2.83 µM) | 3.13 (≈ 5.68 µM) | 50 (≈ 90.8 µM) | 25 (≈ 45.4 µM) | 3.13 (≈ 5.68 µM) | 50 (≈ 90.8 µM) | 0.78 (≈ 1.42 µM) | 6.25 | < 0.2 | 12.5 (≈ 22.7 µM) | 12.5 | 50 (≈ 90.8 µM) | 50 (≈ 90.8 µM) | 25 (≈ 45.4 µM) | 0.78 (≈ 1.42 µM) | MIC EC (E. coli BW25113; Mueller-Hinton broth (Table 2)): 12.5 µg/mL (≈ 22.7 µM); MIC ([1]; BW25113, read-out: MIC ECΔtolC): 3.13 µg/mL (≈ 5.68 µM); MIC [1, 5]: 6.25 µg/mL (≈ 11.4 µM); MIC [1, 6]: 3.13 µg/mL (≈ 5.68 µM); MIC [2]: 12.5 µg/mL (≈ 22.7 µM); MIC (P. aeruginosa PA01; PA01, read-out: MIC PA MH+BP): 50 µg/mL (≈ 90.8 µM)
3 | CC1(C)SC2C(NC(=O)C(NC(=O)C3=C(O)C(Cc4ccco4)NC3=O)c3ccccc3)C(=O)N2C1C(=O)O (centres unmarked) [Compound 3002] | 25 (≈ 45.1 µM) | 1.56 (≈ 2.81 µM) | 6.25 | 6.25 to 12.5 (≈ 11.3 to 22.5 µM) | 1.56 (≈ 2.81 µM) | 0.78 (≈ 1.41 µM) | 1.56 (≈ 2.81 µM) | 1.56 (≈ 2.81 µM) | 25 (≈ 45.1 µM) | 3.13 (≈ 5.64 µM) | 50 (≈ 90.2 µM) | 0.39 (≈ 0.703 µM) | 6.25 | 0.39 (≈ 0.703 µM) | 3.13 (≈ 5.64 µM) | 3.13 | 12.5 (≈ 22.5 µM) | 12.5 (≈ 22.5 µM) | 6.25 (≈ 11.3 µM) | 0.78 (≈ 1.41 µM) | MIC EC (E. coli BW25113; Mueller-Hinton broth (Table 2)): 6.25 µg/mL (≈ 11.3 µM); MIC (P. aeruginosa PA01; PA01, read-out: MIC PA MH+BP): 12.5 µg/mL (≈ 22.5 µM); MIC (P. aeruginosa PA01; PA01, read-out: MIC PA −): 12.5 µg/mL (≈ 22.5 µM)
4 | CC1(C)S[C@@H]2[C@H](NC(=O)[C@H](N)c3ccccc3)C(=O)N2[C@H]1C(=O)O [ampicillin, reference compound] | 3.13 (≈ 8.96 µM) | 0.78 (≈ 2.23 µM) | 1.56 | 3.13 (≈ 8.96 µM) | < 0.2 | 0.39 (≈ 1.12 µM) | 1.56 (≈ 4.46 µM) | 3.13 (≈ 8.96 µM) | 100 (≈ 286 µM) | < 0.2 | 50 (≈ 143 µM) | < 0.2 | 1.56 | < 0.2 | – | 100 | > 200 | > 200 | > 200 | < 0.2 | MIC PA (P. aeruginosa PA01; P. aeruginosa PA01, Mueller-Hinton broth (Table 2)): >200 µg/mL; MIC (P. aeruginosa PA01; PA01, read-out: MIC PA MH+BP): > 200 µg/mL; MIC (P. aeruginosa PA01; PA01, read-out: MIC PA −): > 200 µg/mL
5 | CCN1CCN(C(=O)N[C@@H](C(=O)N[C@@H]2C(=O)N3[C@@H]2SC(C)(C)[C@@H]3C(=O)O)c2ccccc2)C(=O)C1=O [piperacillin, reference compound] | 3.13 (≈ 6.05 µM) | 0.78 (≈ 1.51 µM) | 3.13 | – | 0.39 (≈ 0.754 µM) | – | – | 0.19 (≈ 0.367 µM) | 1.56 (≈ 3.01 µM) | 0.39 (≈ 0.754 µM) | 25 (≈ 48.3 µM) | < 0.2 | 1.56 | < 0.2 | 3.13 (≈ 6.05 µM) | 3.13 | – | – | 3.13 (≈ 6.05 µM) | < 0.2 | MIC (E. coli BW25113; BW25113, read-out: MIC EC MH+BP): 1.56 µg/mL (≈ 3.01 µM); MIC ([1]; BW25113, read-out: MIC ECΔtolC): 1.56 µg/mL (≈ 3.01 µM); MIC [1, 5]: 0.09 µg/mL (≈ 0.174 µM); MIC [1, 6]: 0.09 µg/mL (≈ 0.174 µM); MIC [2]: 1.56 µg/mL (≈ 3.01 µM)
